In ChEMBL document CHEMBL3108696, “Structure-activity relationships of chromone derivatives toward the mechanism of interaction with and inhibition of breast cancer resistance protein ABCG2” (J Med Chem, 2013):
pEC50, pIC50: −log10 of the molar value.

Assays:
[1] = molecular target: T1, Broad substrate specificity ATP-binding cassette transporter ABCG2 (Homo sapiens, UniProt Q9UNQ0); test: Binding affinity to ABCG2 (unknown origin) expressed in HEK293 cells assessed as modulation of 5D3 binding at 5 uM after 45 mins by flow cytometric analysis relative to Ko143; format: cell-based; details: hek293, 0.75 h
T1 sequence (Q9UNQ0 whole entry): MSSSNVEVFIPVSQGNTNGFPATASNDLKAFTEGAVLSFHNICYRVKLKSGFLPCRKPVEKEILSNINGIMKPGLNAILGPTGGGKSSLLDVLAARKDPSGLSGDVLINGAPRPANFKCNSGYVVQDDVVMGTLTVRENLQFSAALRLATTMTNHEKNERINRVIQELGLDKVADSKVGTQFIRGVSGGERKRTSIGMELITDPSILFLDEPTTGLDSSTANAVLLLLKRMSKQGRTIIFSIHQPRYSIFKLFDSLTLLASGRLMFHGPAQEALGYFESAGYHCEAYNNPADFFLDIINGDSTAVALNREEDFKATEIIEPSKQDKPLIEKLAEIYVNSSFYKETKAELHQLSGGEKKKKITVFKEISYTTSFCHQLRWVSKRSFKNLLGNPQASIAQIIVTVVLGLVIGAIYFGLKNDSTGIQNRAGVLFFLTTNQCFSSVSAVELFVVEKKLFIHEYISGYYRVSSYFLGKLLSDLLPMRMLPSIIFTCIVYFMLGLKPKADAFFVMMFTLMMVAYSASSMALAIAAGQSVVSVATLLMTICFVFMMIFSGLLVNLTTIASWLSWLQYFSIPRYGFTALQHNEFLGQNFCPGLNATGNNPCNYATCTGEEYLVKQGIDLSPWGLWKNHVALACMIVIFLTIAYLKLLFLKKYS
In short: (§1)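 5D3 shift assay on ABCG2-transfected HEK293 cells (0.5 × 10^6 cells/tube) in PBS with 0.5% BSA. Compound at 2 or 5 μM plus 5D3 anti-ABCG2 antibody or isotype control (1 μg/mL), 45 min at 37 °C. Anti-mouse Alexa Fluor 488 secondary (3 μg/mL), 30 min at 37 °C. Binding read by flow cytometry, expressed relative to 2 μM Ko143 (100%). Mean ± SD of ≥3 independent experiments.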

[2] = molecular target: T1, Broad substrate specificity ATP-binding cassette transporter ABCG2; test: Binding affinity to ABCG2 (unknown origin) expressed in HEK293 cells assessed as modulation of 5D3 binding at 2 uM after 45 mins by flow cytometric analysis relative to Ko143; format: cell-based; details: hek293, 0.75 h; in short: as §1
[3] = molecular target: T1, Broad substrate specificity ATP-binding cassette transporter ABCG2; test: Inhibition of human ABCG2 expressed in Sf9 insect cell membranes assessed as inhibition of quercetin-stimulated ATPase activity after 30 mins by colorimetric analysis in presence of sodium orthovanadate; details: for inhibition (INH): human, sf9, 0.5 h
In short: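 Quercetin (2 μM)-stimulated vanadate-sensitive ATPase assay on cholesterol-loaded ABCG2 Sf9 membranes (10 μg/sample) in Tris/NaCl buffer, pH 8.0. Compound at 0.01, 0.03, 0.5 and 2 μM. ATP-Mg 3.9 mM, 30 min at 37 °C. Released phosphate read colorimetrically at 880 nm. IC50 estimated as 50% inhibition of initial activity; three independent experiments.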

[4] = molecular target: T1, Broad substrate specificity ATP-binding cassette transporter ABCG2; test: Inhibition of human ABCG2 ATPase activity expressed in Sf9 insect cell membranes at 2 uM after 30 mins by colorimetric analysis relative to basal control in presence of sodium orthovanadate; details: sf9, 0.5 h
In short: (§2)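 Basal vanadate-sensitive ATPase assay on cholesterol-loaded membranes from human ABCG2-expressing Sf9 cells (0.5 mg/mL; 10 μg/sample). Buffer: 50 mM Tris-HCl, 50 mM NaCl, pH 8.0, with azide, ouabain, DTT and EGTA, ± 0.33 mM orthovanadate. Compound at 2 μM, or substrates nilotinib 0.1 μM, quercetin 2 μM, prazosin 20 μM. ATP-Mg 3.9 mM, 30 min at 37 °C. Phosphate read by molybdate/ascorbate at 880 nm.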

[5] = molecular target: T2, ABCG2 (Homo sapiens, UniProt Q9UNQ0); test: Inhibition of ABCG2 in mitoxantrone-selected human H460 cells assessed as reversal of mitoxantrone-resistance at 1 uM after 72 hrs by MTT assay relative to control; format: cell-based; details: probe mitoxantrone
T2 sequence (Q9UNQ0 whole entry): T1 sequence (Q9UNQ0 whole entry)

[6] = molecular target: T2, ABCG2; test: Inhibition of ABCG2 (unknown origin)-mediated pheophorbide A efflux expressed in HEK293 cells at 1 to 5 uM after 30 mins by flow cytometric analysis relative to control; format: cell-based; details: HEK293 cells expressing ABCG2, probe pheophorbide A, read-out: Imax
In short: (§3)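 Cells seeded at 1.5 × 10^5 cells/well and grown 48 h were exposed to BODIPY-prazosin (0.2 μM) or pheophorbide A (2 μM) for 30 min at 37 °C with or without compound. After washing and trypsinization, intracellular fluorescence was read by flow cytometry (FL4, ≥10 000 events). Percent inhibition = (C−M)/(Cev−M)×100, where Cev is from ABCG2-negative control cells.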

[7] = molecular target: T1, Broad substrate specificity ATP-binding cassette transporter ABCG2; test: Inhibition of ABCG2 (unknown origin)-mediated BODIPY-prazosin efflux expressed in HEK293 cells at 1 to 5 uM after 30 mins by flow cytometric analysis; format: cell-based; details: hek293, 0.5 h; in short: as §3
[8] = molecular target: Multidrug resistance-associated protein 1 (Homo sapiens, UniProt P33527); test: Inhibition of ABCC1 (unknown origin)-mediated calcein-AM efflux expressed in HEK293 cells at 5 uM after 30 mins by flow cytometric analysis; format: cell-based; details: hek293, 0.5 h
Sequence of Multidrug resistance-associated protein 1 (P33527 whole entry): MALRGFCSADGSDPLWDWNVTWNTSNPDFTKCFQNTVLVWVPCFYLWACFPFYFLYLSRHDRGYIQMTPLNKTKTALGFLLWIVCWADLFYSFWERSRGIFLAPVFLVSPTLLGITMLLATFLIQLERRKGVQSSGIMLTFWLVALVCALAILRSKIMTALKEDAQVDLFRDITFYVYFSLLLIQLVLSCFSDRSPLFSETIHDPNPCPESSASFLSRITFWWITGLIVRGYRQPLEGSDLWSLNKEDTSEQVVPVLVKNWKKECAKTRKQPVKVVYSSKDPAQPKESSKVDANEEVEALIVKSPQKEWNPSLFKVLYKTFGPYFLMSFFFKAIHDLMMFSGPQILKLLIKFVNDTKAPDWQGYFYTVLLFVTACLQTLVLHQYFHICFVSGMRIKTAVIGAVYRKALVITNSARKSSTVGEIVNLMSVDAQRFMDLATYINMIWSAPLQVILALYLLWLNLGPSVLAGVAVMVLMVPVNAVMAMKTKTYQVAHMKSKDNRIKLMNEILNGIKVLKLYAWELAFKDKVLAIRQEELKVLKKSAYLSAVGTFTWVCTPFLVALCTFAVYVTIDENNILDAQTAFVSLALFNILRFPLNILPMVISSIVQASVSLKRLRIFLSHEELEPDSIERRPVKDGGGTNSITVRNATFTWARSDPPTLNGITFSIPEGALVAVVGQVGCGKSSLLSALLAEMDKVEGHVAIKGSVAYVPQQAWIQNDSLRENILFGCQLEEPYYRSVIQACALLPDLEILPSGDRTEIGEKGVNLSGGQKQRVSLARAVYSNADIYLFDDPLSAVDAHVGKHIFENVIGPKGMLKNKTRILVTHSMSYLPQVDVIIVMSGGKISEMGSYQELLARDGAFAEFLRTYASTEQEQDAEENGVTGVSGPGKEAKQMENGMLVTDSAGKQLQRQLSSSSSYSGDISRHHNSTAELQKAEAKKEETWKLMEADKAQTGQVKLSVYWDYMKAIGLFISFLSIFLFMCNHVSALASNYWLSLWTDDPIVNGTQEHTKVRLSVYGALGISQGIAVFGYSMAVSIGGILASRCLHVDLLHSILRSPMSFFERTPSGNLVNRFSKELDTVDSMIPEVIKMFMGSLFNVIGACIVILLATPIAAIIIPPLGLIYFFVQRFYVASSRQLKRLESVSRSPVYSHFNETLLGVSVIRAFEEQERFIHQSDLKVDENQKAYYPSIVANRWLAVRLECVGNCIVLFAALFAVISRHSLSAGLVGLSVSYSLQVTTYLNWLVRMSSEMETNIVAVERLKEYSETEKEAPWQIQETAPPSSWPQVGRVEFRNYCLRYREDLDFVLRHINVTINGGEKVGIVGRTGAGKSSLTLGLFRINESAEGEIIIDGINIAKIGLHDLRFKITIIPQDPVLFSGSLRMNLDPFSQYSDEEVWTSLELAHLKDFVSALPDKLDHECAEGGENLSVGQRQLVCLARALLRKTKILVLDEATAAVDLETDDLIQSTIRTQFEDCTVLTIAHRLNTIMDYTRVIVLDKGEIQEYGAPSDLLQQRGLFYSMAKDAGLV

[9] = molecular target: T2, ABCG2; test: Inhibition of ABCG2 in mitoxantrone-selected human H460 cells assessed as reversal of mitoxantrone-resistance at 0.2 uM after 72 hrs by MTT assay relative to control; format: cell-based; details: probe mitoxantrone
[10] = molecular target: ATP-dependent translocase ABCB1 (Homo sapiens, UniProt P08183); test: Inhibition of ABCB1 (unknown origin)-mediated rhodamine 123 efflux expressed in mouse NIH/3T3 cells at 5 uM after 30 mins by flow cytometric analysis; format: cell-based; details: nih/3t3, 0.5 h
Sequence of ATP-dependent translocase ABCB1 (P08183 whole entry): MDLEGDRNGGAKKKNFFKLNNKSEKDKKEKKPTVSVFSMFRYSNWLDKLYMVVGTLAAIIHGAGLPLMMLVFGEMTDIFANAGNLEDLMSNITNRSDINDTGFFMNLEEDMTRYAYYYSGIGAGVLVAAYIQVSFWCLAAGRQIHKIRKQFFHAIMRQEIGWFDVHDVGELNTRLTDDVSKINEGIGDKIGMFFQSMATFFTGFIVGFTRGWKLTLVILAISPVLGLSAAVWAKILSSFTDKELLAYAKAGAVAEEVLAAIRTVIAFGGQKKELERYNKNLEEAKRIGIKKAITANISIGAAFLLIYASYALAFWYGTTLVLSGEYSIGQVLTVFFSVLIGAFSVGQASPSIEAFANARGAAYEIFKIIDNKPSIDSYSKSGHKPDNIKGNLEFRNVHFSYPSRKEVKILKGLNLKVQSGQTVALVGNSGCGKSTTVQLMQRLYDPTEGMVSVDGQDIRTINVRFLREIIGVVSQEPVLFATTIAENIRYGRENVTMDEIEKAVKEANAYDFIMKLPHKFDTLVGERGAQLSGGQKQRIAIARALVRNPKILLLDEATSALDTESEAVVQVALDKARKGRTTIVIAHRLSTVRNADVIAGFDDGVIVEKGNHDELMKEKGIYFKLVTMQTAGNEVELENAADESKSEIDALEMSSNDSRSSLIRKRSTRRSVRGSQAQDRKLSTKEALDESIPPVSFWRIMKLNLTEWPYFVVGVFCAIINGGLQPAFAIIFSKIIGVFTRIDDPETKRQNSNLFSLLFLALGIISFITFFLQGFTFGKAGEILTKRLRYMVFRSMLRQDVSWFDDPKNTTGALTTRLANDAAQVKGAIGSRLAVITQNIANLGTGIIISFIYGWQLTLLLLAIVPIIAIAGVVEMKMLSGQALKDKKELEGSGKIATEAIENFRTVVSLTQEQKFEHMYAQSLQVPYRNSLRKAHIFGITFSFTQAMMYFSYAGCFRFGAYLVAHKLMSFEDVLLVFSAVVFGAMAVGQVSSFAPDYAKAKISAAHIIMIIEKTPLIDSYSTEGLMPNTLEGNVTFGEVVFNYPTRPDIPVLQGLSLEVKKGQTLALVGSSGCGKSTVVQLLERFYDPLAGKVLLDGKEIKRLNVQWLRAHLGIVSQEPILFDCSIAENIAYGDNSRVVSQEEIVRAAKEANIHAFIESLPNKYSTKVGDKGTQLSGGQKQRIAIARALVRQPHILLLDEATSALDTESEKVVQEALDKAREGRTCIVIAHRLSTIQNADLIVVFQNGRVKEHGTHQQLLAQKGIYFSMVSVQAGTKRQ

[11] = molecular target: T2, ABCG2; test: Inhibition of ABCG2 (unknown origin)-mediated mitoxantrone efflux expressed in HEK293 cells at 5 to 10 uM after 30 mins by flow cytometric analysis relative to control; format: cell-based; details: HEK293 cells expressing ABCG2, probe mitoxantrone, read-out: Imax
[12] = molecular target: T1, Broad substrate specificity ATP-binding cassette transporter ABCG2; test: Inhibition of ABCG2 (unknown origin)-mediated mitoxantrone efflux expressed in HEK293 cells after 30 mins by flow cytometric analysis; format: cell-based
[13] = molecular target: T1, Broad substrate specificity ATP-binding cassette transporter ABCG2; test: Inhibition of ABCG2-mediated mitoxantrone efflux in mitoxantrone-selected human H460 cells after 30 mins by flow cytometric analysis; format: cell-based
[14] = molecular target: T2, ABCG2; test: Inhibition of ABCG2-mediated mitoxantrone efflux in mitoxantrone-selected human H460 cells at 5 to 10 uM after 30 mins by flow cytometric analysis relative to control; format: cell-based; details: probe mitoxantrone, read-out: Imax
[15] = molecular target: T1, Broad substrate specificity ATP-binding cassette transporter ABCG2; test: […] expressed in Sf9 insect cell membranes at 0.1 uM after 30 mins by colorimetric analysis relative to basal control in presence of sodium orthovanadate; details: sf9, 0.5 h; in short: as §2
[16] = molecular target: T1, Broad substrate specificity ATP-binding cassette transporter ABCG2; test: […] expressed in Sf9 insect cell membranes at 20 uM after 30 mins by colorimetric analysis relative to basal control in presence of sodium orthovanadate; details: sf9, 0.5 h; in short: as §2

Activity [1] | Activity [2] | pIC50 [3] | inhibition (INH) [3] | inhibition (INH) [4] | Emax at 0.5 h [6] | inhibition (INH) [7] | inhibition (INH) [8] | inhibition (INH) [10] | fold change (FC) [15] | fold change (FC) [16] | SMILES | inhibition at 72 h, 1 µM [5] | inhibition at 72 h, 0.2 µM [9] | Emax at 0.5 h [11] | pEC50 [12] | pEC50 [13] | Emax at 0.5 h [14]
101% | 96.4% | 6.54 | Dose-dependent effect | Active | 80% | Active | Not Active | Not Active |  |  | COc1ccc2c(CCNC(=O)c3cc(=O)c4c(OCc5ccc(Br)cc5)cccc4o3)c[nH]c2c1 | > 72% | > 50% | 97% | 7.00 | 7.10 | 89%
98% | 88.7% | 5.96 | Dose-dependent effect | Active | 80% | Active | Not Active | Not Active |  |  | Cn1cc(CCNC(=O)c2cc(=O)c3c(OCc4ccc(Br)cc4)cccc3o2)c2ccccc21 | > 61% | > 4% | 85% | 6.52 | 6.66 | 102%
 |  |  |  |  |  |  |  |  | 3.2 |  | Cc1cn(-c2cc(NC(=O)c3ccc(C)c(Nc4nccc(-c5cccnc5)n4)c3)cc(C(F)(F)F)c2)cn1 [NILOTINIB] |  |  |  |  |  | 
 |  |  |  |  |  |  |  |  |  | 2.4 | COc1cc2nc(N3CCN(C(=O)c4ccco4)CC3)nc(N)c2cc1OC [PRAZOSIN] |  |  |  |  |  | 
